Assay results as given in ChEMBL document CHEMBL2346499, “Small molecule modulators of Wnt/β-catenin signaling” (Bioorg Med Chem Lett, 2013).
Activity calls are given as the source filed them. The calls are words filed in the database; no cut-off is given here.

biological target: Frizzled-1 (Homo sapiens) (UniProt Q9UP38); test: Induction of internalization of Frizzled1-GFP (unknown origin) expressed in human U2OS cells at 12.5 uM after 6 hrs by confocal microscopy; assay type: cell-based; details: not given
Sequence (Q9UP38 70-647 limits assumed): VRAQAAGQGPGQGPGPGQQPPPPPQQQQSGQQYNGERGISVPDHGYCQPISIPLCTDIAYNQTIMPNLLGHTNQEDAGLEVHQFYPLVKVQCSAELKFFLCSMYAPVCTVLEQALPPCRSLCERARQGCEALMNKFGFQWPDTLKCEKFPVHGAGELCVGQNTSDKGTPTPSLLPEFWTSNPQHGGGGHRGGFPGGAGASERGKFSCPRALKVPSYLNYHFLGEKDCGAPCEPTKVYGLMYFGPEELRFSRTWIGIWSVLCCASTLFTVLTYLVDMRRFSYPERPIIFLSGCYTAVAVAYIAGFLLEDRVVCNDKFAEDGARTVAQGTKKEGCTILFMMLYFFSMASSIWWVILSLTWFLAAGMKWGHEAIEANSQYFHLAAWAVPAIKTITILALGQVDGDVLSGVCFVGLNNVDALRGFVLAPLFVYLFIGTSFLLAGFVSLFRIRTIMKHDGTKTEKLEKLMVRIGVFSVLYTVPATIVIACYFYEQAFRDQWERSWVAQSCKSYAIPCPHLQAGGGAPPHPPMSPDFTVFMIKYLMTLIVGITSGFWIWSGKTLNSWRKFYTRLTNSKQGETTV

**Q.** Which Activity does the source give for [N-]=[N+]=NCCOCCOCCOc1cc([N+](=O)[O-])ccc1NC(=O)c1cc(Cl)ccc1O here?
**A.** The Activity was “Active”.

**Q.** Which Activity does the source give for O=C(Nc1cc(Cl)cc(Cl)c1O)c1c(O)c(Cl)cc(Cl)c1Cl here?
**A.** The Activity was “inactive”.

**Q.** For O=C(Nc1cccc([N+](=O)[O-])c1)c1cc(Cl)ccc1O, which Activity is on record?
**A.** Its Activity is “inactive”.

**Q.** With O=C(Nc1ccc(Oc2ccc(Cl)cc2)c(Cl)c1)c1cc(I)cc(I)c1O as the compound, how does the Activity read?
**A.** Its Activity is “inactive”.

**Q.** For O=C(Nc1ccc([N+](=O)[O-])cc1Br)c1ccccc1O, which Activity is on record?
**A.** The Activity was “Active”.

**Q.** With O=C(Nc1ccc(Br)cc1)c1cc(Br)cc(Br)c1O as the compound, how does the Activity read?
**A.** Its Activity is “inactive”.

**Q.** With O=C(Nc1ccc([N+](=O)[O-])cc1Cl)c1cccc(Cl)c1 as the compound, how does the Activity read?
**A.** Its Activity is “inactive”.

**Q.** With O=C(Nc1ccc([N+](=O)[O-])cc1Cl)c1ccccc1O as the compound, how does the Activity read?
**A.** The Activity was “Active”.

**Q.** Which Activity does the source give for O=C(Nc1ccc([N+](=O)[O-])cc1)c1cc(Br)ccc1O here?
**A.** Its Activity is “Active”.

**Q.** With O=C(Nc1ccc(NS(=O)(=O)c2ccc(Cl)cc2)cc1Cl)c1cc(Cl)ccc1O as the compound, how does the Activity read?
**A.** Its Activity is “inactive”.

**Q.** Which Activity does the source give for COc1ccc(Cl)cc1C(=O)Nc1ccc([N+](=O)[O-])cc1Cl here?
**A.** The Activity was “inactive”.

**Q.** For O=C(Nc1ccc([N+](=O)[O-])cc1Cl)c1cc(Br)ccc1O, which Activity is on record?
**A.** The Activity was “Active”.

**Q.** With O=C(Nc1ccc([N+](=O)[O-])cc1)c1cc(Cl)ccc1O as the compound, how does the Activity read?
**A.** Its Activity is “Active”.

**Q.** With COc1cc([N+](=O)[O-])ccc1NC(=O)c1cc(Cl)ccc1O as the compound, how does the Activity read?
**A.** The Activity was “Active”.

**Q.** Which Activity does the source give for O=C(Nc1ccccc1[N+](=O)[O-])c1cc(Cl)ccc1O here?
**A.** Its Activity is “inactive”.

**Q.** For Cc1cc(C(C#N)c2ccc(Cl)cc2)c(Cl)cc1NC(=O)c1cc(I)cc(I)c1O (stereo not given), which Activity is on record?
**A.** The Activity was “inactive”.

**Q.** Which Activity does the source give for Nc1ccc(NC(=O)c2cc(Cl)ccc2O)c(Cl)c1 here?
**A.** The Activity was “inactive”.

**Q.** With O=C(Nc1ccc([N+](=O)[O-])cc1Cl)c1cc(Cl)ccc1O [NICLOSAMIDE] as the compound, how does the Activity read?
**A.** The Activity was “Active”.

**Q.** Which Activity does the source give for [N-]=[N+]=Nc1ccc(NC(=O)c2cc(Cl)ccc2O)c(Cl)c1 here?
**A.** The Activity was “Active”.

test system: not listed separately; test: Induction of Wnt3A/beta-catenin signaling in HEK293 cells after 8 hrs by TOPflash reporter assay; assay type: cell-based; details: Homo sapiens
Summary of the method: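 HEK293 cells carrying TOPflash reporter, treated with or without Wnt3A conditioned medium (5% as reference sample) plus compound at the indicated concentrations for 8 hrs; luciferase read as relative luciferase units; significance versus Wnt3A-only sample by t test.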

**Q.** With O=C(Nc1ccc(NS(=O)(=O)c2ccc(Cl)cc2)cc1Cl)c1cc(Cl)ccc1O as the compound, how does the Activity read?
**A.** Its Activity is “Dose-dependent effect”.
